The results in this text go back to ChEMBL document CHEMBL3351977, “Chemotherapy of leishmaniasis part XIII: design and synthesis of novel heteroretinoid-bisbenzylidine ketone hybrids as antileishmanial agents” (Bioorg Med Chem Lett, 2015).

Data set [1] can be described thus: (§1) Cytotoxicity against African green monkey Vero cells assessed as cell viability after 72 hrs by MTT assay. In kind it is cell-based. To be noted: chlorocebus sabaeus, Vero cells. A digest of the protocol:
(§2)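 Vero cells were used, with viability read by MTT assay and podophyllotoxin as the reference cytotoxic drug. CC50 (50% maximum cytotoxic concentration) was estimated with a preformed template following Huber and Koella. Values are mean ± S.D. of three independent experiments.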
In general terms: Tetrazolium assays rely on reduction of a dye to a coloured formazan, in cell work by metabolically active cells.

A short description of data set [2]: (§3) Selectivity index, ratio of CC50 for African green monkey Vero cells to IC50 for amastigote stage of Leishmania donovani MHOM/IN/80/Dd8. In kind it is functional. A digest of the protocol:
(§4)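 SI was calculated as CC50 on Vero cells (MTT viability) divided by IC50 on L. donovani intramacrophagic amastigotes. IC50 came from four-parameter Hill regression and CC50 from a Huber–Koella template. Both are means of three independent experiments.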

Data set [3] has as its system Leishmania donovani. In words: Ratio of Miltefosine IC50 to compound IC50 for amastigote stage of Leishmania donovani MHOM/IN/80/Dd8 infected in mouse J774.1 cells. In kind it is functional.
The subject of data set [4] is Leishmania donovani. In words: Ratio of Sodium stibogluconate IC50 to compound IC50 for amastigote stage of Leishmania donovani MHOM/IN/80/Dd8 infected in mouse J774.1 cells. In kind it is functional.
For data set [5], the system named is Leishmania donovani. In words: Antileishmanial activity against amastigote stage of Leishmania donovani MHOM/IN/80/Dd8 infected in mouse J774.1 cells after 72 hrs by luciferase reporter gene assay. In kind it is functional, organism-based. A digest of the protocol: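 Intracellular L. donovani amastigotes growing inside macrophages were exposed to a concentration series. IC50 was obtained by nonlinear regression of the concentration-response curve with a four-parameter Hill equation. Values are mean ± S.D. of three independent experiments. Reference drugs were sodium stibogluconate and miltefosine.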

In data set [6] the test system is Vero. The data set is described as §3. The format is functional. A digest of the protocol: as §4
The subject of data set [7] is Vero. Described as §1. In kind it is cell-based. To be noted: chlorocebus sabaeus, vero, 72 h. A digest of the protocol: as §2
Setting [8] is: Leishmania donovani, MHOM/IN/80/Dd8, J774.1, 72 h.

The CC50 is the concentration giving 50% cytotoxicity. Usually IC50 stands for the midpoint of a concentration-inhibition curve. On to `COc1cc(/C=C2\CN(C(=O)c3cc(/C=C/C4C(C)=CCCC4(C)C)on3)C/C(=C\c3ccc(OCc4ccccc4)c(OC)c3)C2=O)ccc1OCc1ccccc1` (stereo unspecified), for which the CC50 at 72 h in data set [1] was above 400 µM. For the same molecule, in data set [2], the “Ratio CC50/IC50” value was above 79.68. Also, the Ratio IC50 with Leishmania donovani [3] amounted to 1.6; with Leishmania donovani [4], 10. Further, the IC50 with Leishmania donovani [5] (setting [8]) is 5.02 µM.

Take `COc1cc(/C=C2\CN(C(=O)c3cc(/C=C/C4C(C)=CCCC4(C)C)on3)C/C(=C\c3ccc(O)c(OC)c3)C2=O)ccc1O` (stereo unspecified): in data set [1], the CC50 at 72 h was 23.4 µM. In addition, the “Ratio CC50/IC50” value in data set [2] is reported as 12.81. Besides, in the data set on Leishmania donovani [5] (setting [8]), half-maximal inhibition (IC50) required 1.83 µM.

The molecule `COc1ccccc1/C=C1\CN(C(=O)c2cc(/C=C/C3C(C)=CCCC3(C)C)on2)C/C(=C\c2ccccc2OC)C1=O` (stereo unspecified) had an IC50 in the data set with Leishmania donovani [5] (setting [8]) above 20 µM.

As to `CC1=CCCC(C)(C)C1/C=C/c1cc(C(=O)N2C/C(=C\c3ccc(OCc4ccccc4)cc3)C(=O)/C(=C/c3ccc(OCc4ccccc4)cc3)C2)no1` (stereo unspecified), the IC50 in the data set with Leishmania donovani [5] (setting [8]) is above 40 µM.

Take `CCCCCCCCCCCCCCCCOP(=O)([O-])OCC[N+](C)(C)C` [MILTEFOSINE]: the “Ratio CC50/IC50” value in data set [2] was 6.52. For the same molecule, in the data set with Leishmania donovani [5] (setting [8]), 8.1 µM corresponded to half-maximal inhibition (IC50).

As for “SODIUM ANTIMONY GLUCONATE [listing 1 of 2 here]”, the Ratio CC50/IC50 in the data set on Vero [6] is above 7.53.

Take “SODIUM ANTIMONY GLUCONATE [listing 2 of 2 here]”: in the data set on Vero [7], the CC50 was above 400 µM. The molecule also showed an IC50 in the data set on Leishmania donovani [5] (j774.1) of 53.1 µM.

On to `CCOc1cc(/C=C2\CN(C(=O)c3cc(/C=C/C4C(C)=CCCC4(C)C)on3)C/C(=C\c3ccc(O)c(OCC)c3)C2=O)ccc1O` (stereo unspecified), for which the CC50 at 72 h in data set [1] is 27.7 µM. Further, the “Ratio CC50/IC50” value in data set [2] turned out to be 4.53. The molecule also registered an IC50 in the data set with Leishmania donovani [5] (setting [8]) of 6.1 µM.

In the case of `COc1ccc(/C=C2\CN(C(=O)c3cc(/C=C/C4C(C)=CCCC4(C)C)on3)C/C(=C\c3ccc(OC)c(OC)c3)C2=O)cc1OC` (stereo unspecified), the CC50 at 72 h in data set [1] came to 45.8 µM. Moreover, the “Ratio CC50/IC50” value in data set [2] is 12.2. The molecule further yielded an IC50 in the data set with Leishmania donovani [5] (setting [8]) of 3.75 µM.

`COc1ccc(/C=C2\CN(C(=O)c3cc(/C=C/C4C(C)=CCCC4(C)C)on3)C/C(=C\c3ccc(OC)cc3)C2=O)cc1` (stereo unspecified) had an IC50 in the data set with Leishmania donovani [5] (setting [8]) above 40 µM.

Turning to `COc1cc(/C=C2\CN(C(=O)c3cc(/C=C/C4C(C)=CCCC4(C)C)on3)C/C(=C\c3cc(OC)c(OC)c(OC)c3)C2=O)cc(OC)c1OC` (stereo unspecified), in data set [1], the CC50 at 72 h was 25.3 µM. Also, the “Ratio CC50/IC50” value in data set [2] worked out at 5.38. This molecule yielded an IC50 in the data set with Leishmania donovani [5] (setting [8]) of 4.7 µM.

In the case of `CC1=CCCC(C)(C)C1/C=C/c1cc(C(=O)N2C/C(=C\c3ccc(Cl)cc3)C(=O)/C(=C/c3ccc(Cl)cc3)C2)no1` (stereo unspecified), the IC50 in the data set with Leishmania donovani [5] (setting [8]) was above 40 µM.
